# Laboratory results taken from ChEMBL document CHEMBL1123093, “Synthesis and biological activity of 6-substituted mitosene analogues of the mitomycins” (J Med Chem, 1985).
# Assays:
# Escherichia coli [1] = test: Phage induction (ILB) in Escherichia coli: ratio was reported at a dose of 3.1 ug/mL
# Mus musculus [2] = organism: Mus musculus; test: Antitumor activity in P388 mouse leukemia and maximum % T/C value was determined at optimal dose (OD); type: functional
# Method in brief: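 P388 ascites leukemia: 10⁶ ascites cells implanted in female CDF₁ mice. Each dose level was given on day 1 only, to six mice per dose. Ten control mice received saline. Median survival time (MST) was recorded, and % T/C > 125 was taken as active.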
# Escherichia coli [3] = test: Phage induction (ILB) in Escherichia coli: ratio was reported at a dose of 0.8 ug/mL
# [4] = Partition coefficient between octanol and phosphate buffer (pH 7.4) was observed for the compound; type: physicochemical
# Method in brief: (§1)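 Partition coefficient measured as distribution between 1-octanol and pH 7.4 phosphate buffer, following the Hansch method.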
# Escherichia coli [5] = test: Induction of phage in Escherichia coli(ILB) expressed as Ratio of plaques in treated bacterial cultures to those in control at a dose of 3.1 ug/mL; type: functional
# Method in brief: (§2)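 Phage induction (ILB) in Escherichia coli: latent phage was activated in bacterial cultures exposed to compound at the stated concentration. Plaques (clear areas) were counted, and the value reported is plaques in treated culture divided by plaques in the untreated control.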
# [6] = Partition coefficient between octanol and phosphate buffer (pH 7.4) was observed for the compound at pH 7.4.; type: physicochemical
# Method in brief: as §1
# Escherichia coli [7] = test: Induction of phage in Escherichia coli(ILB) expressed as Ratio of plaques in treated bacterial cultures to those in control at a dose of 0.8 ug/mL; type: functional
# Method in brief: as §2
# Mus musculus [8] = test: Antitumor activity against P388 mouse leukemia as maximum and average change in body weight was reported at a dose of 6.4 mg/kg per injection.; type: functional
# Mus musculus [9] = test: Antitumor activity against P388 mouse leukemia as maximum and median survival time as % T/C was reported at a dose of 6.4 mg/Kg per injection.; type: functional
# Method in brief: (§3)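 P388 ascites, 10⁶ cells implanted in female CDF₁ mice. Six mice per dose; single treatment on day 1 only. Ten controls received saline. Survival recorded as median survival time; % T/C = treated vs control MST, with % T/C > 125 taken as active.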
# Mus musculus [10] = test: Antitumor activity against P388 mouse leukemia as maximum and median survival time as % T/C was reported at a dose of 3.2 mg/Kg per injection.; type: functional
# Method in brief: as §3
# Mus musculus [11] = test: Antitumor activity against P388 mouse leukemia as maximum and average change in body weight was reported at a dose of 3.2 mg/kg per injection.; type: functional
# Mus musculus [12] = test: Antitumor activity against P388 mouse leukemia as maximum and average change in body weight was reported at a dose of 25.6 mg/kg per injection.; type: functional
# Mus musculus [13] = test: Antitumor activity against P388 mouse leukemia as maximum and median survival time as % T/C was reported at a dose of 12.8 mg/Kg per injection.; type: functional
# Method in brief: as §3
# Mus musculus [14] = test: Antitumor activity against P388 mouse leukemia as maximum and average change in body weight was reported at a dose of 12.8 mg/kg per injection.; type: functional
# Mus musculus [15] = test: Antitumor activity against P388 mouse leukemia as maximum and average change in body weight was reported at a dose of 0.4 mg/Kg per injection.; type: functional
# Mus musculus [16] = test: Antitumor activity against P388 mouse leukemia as maximum and average change in body weight was reported at a dose of 0.8 mg/kg per injection.; type: functional
# Mus musculus [17] = test: Antitumor activity against P388 mouse leukemia as maximum and median survival time as % T/C was reported at a dose of 1.6 mg/Kg per injection.; type: functional
# Method in brief: as §3
# Mus musculus [18] = test: Antitumor activity against P388 mouse leukemia as maximum and average change in body weight was reported at a dose of 1.6 mg/kg per injection.; type: functional
# Mus musculus [19] = test: Antitumor activity against P388 mouse leukemia as maximum and average change in body weight was reported at a dose of 0.2 mg/kg per injection.; type: functional
# Mus musculus [20] = test: Antitumor activity against P388 mouse leukemia as maximum and median survival time as % T/C was reported at a dose of 4.8 mg/Kg per injection.; type: functional
# Method in brief: as §3
# Mus musculus [21] = test: Antitumor activity against P388 mouse leukemia as maximum and median survival time as % T/C was reported at a dose of 0.2 mg/Kg per injection.; type: functional
# Method in brief: as §3
# Mus musculus [22] = test: Antitumor activity against P388 mouse leukemia as maximum and median survival time as % T/C was reported at a dose of 0.4 mg/Kg per injection.; type: functional
# Method in brief: as §3
# Mus musculus [23] = test: Antitumor activity against P388 mouse leukemia as maximum and average change in body weight was reported at a dose of 4.8 mg/kg per injection.; type: functional
# Mus musculus [24] = test: Antitumor activity against P388 mouse leukemia as maximum and median survival time as % T/C was reported at a dose of 0.8 mg/Kg per injection.; type: functional
# Method in brief: as §3
SMILES,logD [4],ILB (Escherichia coli [1]),T/C (Mus musculus [2]),ILB (Escherichia coli [3]),T/C (Mus musculus [10]),Average weight change (Mus musculus [11]),further results
CNC(=O)OCc1c2c(n3c1C(OC(C)=O)CC3)C(=O)C(Br)=C(OC)C2=O (centres undefined),–,12.4,100%,7.1,–,–,–
CNC(=O)OCc1c2c(n3c1C(OC(C)=O)CC3)C(=O)C(Br)=C(N)C2=O (centres undefined),–,–,–,–,–,–,ILB (Escherichia coli [5]): 1.1; logD [6]: 1.15; ILB (Escherichia coli [7]): 1.2
CNC(=O)OCc1c2c(n3c1C(OC(C)=O)CC3)C(=O)C(C)=C(OC)C2=O (centres undefined),2.39,34.1,180%,16.6,120%,1 g,Average weight change (Mus musculus [8]): 1.2 g; T/C (Mus musculus [9]): 135%; Average weight change (Mus musculus [12]): -0.2 g; T/C (Mus musculus [13]): 145%; Average weight change (Mus musculus [14]): 0 g
CO[C@@]12[C@H](COC(N)=O)C3=C(C(=O)C(C)=C(N)C3=O)N1C[C@@H]1N[C@@H]12 [MITOMYCIN],–,–,–,–,195%,-0.7 g,Average weight change (Mus musculus [15]): 0.3 g; Average weight change (Mus musculus [16]): 0.5 g; T/C (Mus musculus [17]): 150%; Average weight change (Mus musculus [18]): -0.2 g; Average weight change (Mus musculus [19]): 0.8 g; T/C (Mus musculus [20]): 205%; T/C (Mus musculus [21]): 120%; T/C (Mus musculus [22]): 130%; Average weight change (Mus musculus [23]): -2.2 g; T/C (Mus musculus [24]): 135%
COC1=C(C)C(=O)c2c(c(COC(N)=O)c3n2CCC3OC(C)=O)C1=O (centres undefined),1.54,24.5,165%,13.2,133%,0.3 g,Average weight change (Mus musculus [16]): 1 g; T/C (Mus musculus [17]): 124%; Average weight change (Mus musculus [18]): 0.6 g; Average weight change (Mus musculus [8]): 0.1 g; T/C (Mus musculus [24]): 114%

# More lines, main results first:
logD [4],SMILES,ILB (Escherichia coli [1]),T/C (Mus musculus [2]),ILB (Escherichia coli [3]),T/C (Mus musculus [10]),Average weight change (Mus musculus [11]),further results
2.08,CNC(=O)OCc1c2c(n3c1C(OC(C)=O)CC3)C(=O)C(Cl)=C(OC)C2=O (centres undefined),27,–,12.1,–,–,–
0.72,COC1=CC(=O)c2c(c(COC(N)=O)c3n2CCC3OC(C)=O)C1=O (centres undefined),18.6,111%,11.9,–,–,–
1.19,CNC(=O)OCc1c2c(n3c1C(OC(C)=O)CC3)C(=O)C=C(OC)C2=O (centres undefined),10.1,106%,6,–,–,–
1.4,CNC(=O)OCc1c2c(n3c1C(OC(C)=O)CC3)C(=O)C=C(N1CCCC1)C2=O (centres undefined),1,–,1,–,–,–
